From PubChem BioAssay
Sampled rows, rich in hits. Any-hit rate of the full collection: about 6.6%.
PostGolgi yeast: phenotypic screen on post-Golgi transport, primary screen; post-Golgi transport phenotypic cell assay; inhibition, % at 10 µM; 98,000 compounds, 0.9% hits; AID 739, 2007;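 also: yeast cells grown in 1536-well plates; yeast grown about 18 h at 30C before absorbance read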
Ecoli WT expand: growth inhibitors of wild-type E. coli, primary screen, strain BW25113, expanded library, OD600; AID 710, 2007; 98,000 compounds, 0.15% hits; OD600 absorbance; growth inhibition, % at 100 µM;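 active = growth inhibition above about 50% at one test dose, limit read from the data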;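 also: growth measured after 20 h incubation at 37 °C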
tolC growth inh: growth inhibitors of E. coli tolC mutant, primary screen, strain BW25113 ΔtolC::kan, 384-well. AID 573, 2007. OD615. growth inhibition, % at 10 µM (by protocol). 65,000 compounds, 2.2% hits;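 active = growth inhibition at or above a cutoff equal to the mean over every tested compound plus 3 SD, cut at about 60% in these data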;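 also: growth measured after 20 h incubation at 37 °C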
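Test system: E. coli BW25113 ΔtolC::kan bacteria | Medium: Kanamycin-containing LB broth (50 µg/mL) | Dosing: One dose of 10 µM final | Times: 20 h incubation with compound, 37 °C | Detection: Optical density read at 615 nm | Read-out basis: Percent growth inhibition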
HER2 expr 66K: inhibitors of Her2 protein expression, primary screen, SKBR-3 cells, AlphaScreen, 66K library; Receptor tyrosine-protein kinase erbB-2 (Homo sapiens), P04626; 65,000 compounds, 0.69% hits; AID 645, 2007; SKBR-3 HER2 protein level, 18-24 h; stronger effect = lower value; HER2 level % of control, % at 10 µM;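 active = HER2 level under 5% of the carrier-only control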;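 also: 100% = DMSO carrier and 0% = 500 nM PU-H71 HSP90 inhibitor; lower value means stronger loss of Her2 protein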
PostGolgi ctrl: growth inhibition of yeast control strain, primary screen, counter-screen for post-Golgi transport modulator project; efflux-deficient yeast background strain, growth absorbance A615, 16 h; inhibition, % at 10 µM; 98,000 compounds, 5% hits
Numbers without * were called inactive; · = no result shown. Rule as the data show it, unless noted: active = inhibition above about 30%; inactive = the rest.

SMILES | PostGolgi yeast | Ecoli WT expand | tolC growth inh | HER2 expr 66K | PostGolgi ctrl
O=C(CCn1c(=O)sc2ccccc21)NCc1ccc2c(c1)OCO2 | · | · | -20.3 | 128.5 | ·
CCOC(=O)c1cc(-c2ccccc2)sc1NC(=O)CSc1nnnn1C | -1.9 | -12.0 | 11.0 | 78.2 | 15.1
O=C(Nc1cc(Cl)cc(Cl)c1)C(NCCO)c1ccccc1 (configuration not stated) | 6.7 | 0.0 | · | · | 1.0
Cc1cccc(N2CCN(C(=O)C3CCCN(S(=O)(=O)c4cnc[nH]4)C3)CC2C)c1 (configuration not stated) | 1.0 | -1.0 | -11.2 | 100.9 | 2.7
O=C(NCc1cccs1)C1CC(=O)N(c2ccccc2)C1 (configuration not stated) | 2.5 | 2.0 | -20.4 | 85.8 | 2.0
O=C(c1ccc(COc2ccccc2Cl)o1)N1CCN(Cc2ccc3c(c2)OCO3)CC1 | -5.0 | -6.0 | 52.2 | 55.5 | 26.6
Cc1ccc(N/C=C(/C#N)c2ccsc2)cc1C | -1.9 | -3.0 | · | · | 38.9*
Cc1ccc2nc(NC(=O)C3CCN(S(=O)(=O)c4cccnc4)CC3)sc2c1 | -1.3 | 3.0 | · | · | 12.6
CCCCCN(C(=O)NC(=O)Nn1cnnc1)S(C)(=O)=O | -8.1 | 7.0 | -3.5 | 93.3 | 4.3
N#Cc1c(N)c(C#N)c(-c2ccc(O)cc2)c2c1CCCC2 | 7.4 | 10.0 | 25.8 | 83.1 | 33.9*
COC(=O)c1cc(OC)c(OC)cc1NC(=O)CSc1nnnn1Cc1ccccc1 | -6.3 | -13.0 | 12.4 | 105.3 | 38.2*
CCC(CO)n1c(SCc2cc(=O)oc3cc(C)ccc23)nc2ccccc2c1=O (configuration not stated) | 41.2* | -6.0 | · | · | 46.6*
CC(C)(C)NS(=O)(=O)c1ccc(NS(C)(=O)=O)cc1 | 1.3 | 5.0 | · | · | -0.1
NC(=S)N/N=C/c1ccc(-c2cc(Cl)ccc2Cl)o1 | 19.1 | 0.0 | · | · | 93.5*
Cc1ccc(NC(=O)NC2CCCN2S(=O)(=O)c2ccc(Cl)cc2)cc1 (configuration not stated) | -7.7 | 2.0 | · | · | 33.2*
CCN(CC)C(=O)C1CCN(Cc2ccc(Br)cc2)CC1 | 60.9* | 2.0 | -18.6 | 66.8 | 6.2
CN(Cc1nc(-c2ccncc2)no1)S(=O)(=O)c1ccc(Br)cc1 | -6.8 | -4.0 | 8.1 | 101.8 | 31.1*
Nc1ccnc(C(F)(F)F)c1C(=O)c1ccccc1 | -0.2 | 8.0 | -17.2 | 81.5 | -1.2
CCc1nc(SCC(=O)c2ccc3c(c2)OCCO3)c2ccccc2n1 | -4.2 | -13.0 | · | · | 31.8*
O=C(c1ccc(F)cc1)c1cn[nH]c1-c1ccccc1O | 13.6 | 3.0 | 2.0 | 72.1 | 12.6
O=C(NNC(=S)NC(=O)c1cccnc1)c1ccc(Cl)cc1 | 2.8 | 74.0* | · | · | -1.6
CC1CCN(C2CC(=O)N(c3ccc(Br)cc3Br)C2=O)CC1 (configuration not stated) | · | · | -0.8 | 92.3 | ·
COC(=O)c1ccc(CSc2ncnc3c2nnn3-c2ccc(F)cc2)o1 | -1.6 | -7.0 | 16.6 | 76.4 | 8.3
COc1ccccc1N1CCN(c2nc(C)nc3c2oc2ccccc23)CC1 | 8.8 | -3.0 | 97.5* | 27.0 | 28.8
CCOc1ccccc1-c1nnc(SCC(=O)Nc2ccccc2)o1 | -5.8 | -6.0 | 25.0 | 97.5 | 43.3*
SMILES | PostGolgi yeast | Ecoli WT expand | tolC growth inh | HER2 expr 66K | PostGolgi ctrl
CCC(c1nnnn1CCOC)N1CCN(Cc2ccccc2)CC1 (configuration not stated) | -2.3 | 3.0 | -29.7 | 110.5 | 31.0*
CCOC(=O)Cc1csc(SC(C)C(=O)Nc2ccc(NC(C)=O)cc2)n1 (configuration not stated) | 4.6 | 4.0 | · | · | 6.2
CC1CCCN(CCOCCOc2ccc(Cl)cc2Br)C1 (configuration not stated) | 102.7* | 28.0 | · | · | 21.6
Oc1ccc(Br)cc1/C=N/n1cnc2ccccc21 | 3.0 | 2.0 | 3.7 | 57.5 | 32.4*
CCOc1ccc(NC(=O)CSc2nnc(-c3ccccc3Cl)n2Cc2ccco2)cc1 | 7.5 | -4.0 | 32.7 | 197.0 | 35.2*
C=CCNC(=O)c1c2c(nc3ccccc13)-c1ccccc1CC2 | 1.8 | -6.0 | · | · | -2.4
COC(=O)c1ccccc1NC(=S)NC(=O)COc1ccccc1Cl | -1.4 | -2.0 | · | · | 31.4*
Cc1nnc(SCC(=O)Nc2sccc2C(N)=O)n1Cc1ccccc1 | 6.4 | -1.0 | -8.3 | 150.2 | 31.9*
COc1ccc2nc(NC(=O)C3CCN(S(=O)(=O)c4cccs4)CC3)sc2c1 | 1.8 | -11.0 | · | · | 36.8*
CN(Cc1nc(-c2ccncc2)no1)S(=O)(=O)c1ccc(Cl)cc1 | 0.7 | -10.0 | -4.5 | 120.4 | 25.0
O=C(CCC1CCCCC1)NNC(=O)NC12CC3CC(CC(C3)C1)C2 | 1.6 | 9.0 | · | · | 22.7
O=C(Nc1ccc2nc(SCc3ccc(Cl)cc3)sc2c1)c1ccccc1C(=O)N1CCOCC1 | -4.5 | -11.0 | · | · | 33.4*
O=S(=O)(Nc1cccc(CCc2ccccn2)c1)c1ccc2ccccc2c1 | 6.0 | -17.0 | · | · | 31.6*
CC(C)N(Cc1nc(-c2ccccc2)no1)C(=O)CN1C(=O)c2ccccc2C1=O | -0.6 | 2.0 | 6.8 | -19.1* | 5.5
Cc1nnc(SCC(=O)NC(=O)NCc2ccco2)n1Cc1ccccc1 | -0.8 | 1.0 | · | · | 16.1
CCOC(=O)C1=Nc2ccccc2C1=[N+]=[N-] | 106.3* | 100.0* | 8.2 | 118.8 | 100.9*
COc1ccc(OC)c(C2=NOC(C(=O)Nc3cc(C)nn3-c3ccccc3)C2)c1 (configuration not stated) | -3.4 | 1.0 | -11.7 | 127.8 | 41.5*
CC(C)=CC(=O)OCC(=O)Nc1ccc(F)cc1Cl | 12.4 | 1.0 | -7.1 | 94.7 | 33.0*
CC1CN(C(=O)N2c3ccccc3Sc3ccccc32)C(C)CC1=O (configuration not stated) | -1.4 | -7.0 | 43.4 | 106.2 | 36.6*
COc1ccc(-c2nnc3n2N=C(c2ccccc2)CS3)cc1OC | · | · | 9.3 | 16.1 | ·
CCOC(=O)c1nn(-c2ccccc2F)c(-c2ccccc2)c1C(=O)c1ccccc1 | 7.6 | -11.0 | · | · | 32.1*
CCCCc1ccc(CC2S/C(=C(\C#N)C(=O)N3CCOCC3)N(c3ccccc3)C2=O)cc1 (configuration not stated) | -5.9 | 2.0 | · | · | 37.5*
Cn1c(=O)n(Cc2ccccc2)c(=O)c2c1nc1n2CCCN1CCc1ccccc1 | -1.7 | -20.0 | · | · | 26.5
Cc1ccccc1Cn1c(=O)c2c(nc3n2CCCN3Cc2ccccc2)n(C)c1=O | · | · | 1.3 | 64.4 | ·
O=C(c1cn(-c2ccccc2)nc1-c1cccs1)N1CCOCC1 | 2.4 | 9.0 | · | · | -5.1
CC1CCN(CC(=O)n2c3c(c4ccccc42)CCCC3)CC1 | 8.5 | 14.0 | · | · | -2.3
Cc1cccc(-n2c(SCc3cc(=O)n4c(C)cccc4n3)nc3[nH]ncc3c2=O)c1 | 5.5 | 3.0 | · | · | 7.9
COc1ccc(Cl)cc1NC(=O)N(C)Cc1c(C)nn(C)c1C | 3.1 | 2.0 | -7.6 | 102.8 | 0.1
